Screening data deposited in PubChem by Broad Institute.
The full list was thinned out, with hits kept by preference.
S100A4 inh HTS: inhibitors of human S100A4 binding to myosin IIA peptide; inhibition, % at 10.7 µM; S100A4/TAMRA-MyoIIA peptide fluorescence polarization; 360,000 compounds, 0.14% hits;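 active = mean inhibition of at least 70% across replicates, with every replicate also reaching that level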
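Material: human S100A4 monomer with TAMRA-labelled myosin IIA peptide; buffer or medium: HEPES pH 7.2 with CaCl2, KCl, NaCl, DTT, Triton; compound dosing: one concentration per compound; schedule: 5 min incubation before reading; benchmarks: neutral control DMSO, positive control TFP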
FGF22 binding-1: shifts melting point of recombinant human FGF22; Q9HCT0; recombinant FGF22 thermal shift, SYPRO orange fluorescence; percent of sucrose octasulfate shift, DMSO zero; activity (Tm shift, normalised), % at 9.99 µM; 340,000 compounds, 1.5% hits; AID 651658;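 active = mean Tm shift, scaled 0 neutral to 100 positive control, at about 1.3% or above, every replicate too, limit read from the data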
ERAP1 HTS inh: inhibitors of human ERAP1 aminopeptidase; recombinant ERAP1, Leu-AMC fluorescence, 60 min; inhibition, % at 10.7 µM; 340,000 compounds, 0.15% hits; AID 652197;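 active = mean replicate inhibition of at least 30%, or all replicates individually reaching that 30% level; inactive = mean below 30% and not every replicate reaching it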;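 also: 0% = neutral control wells and 100% = L-leucinethiol positive control wells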
ERp5 inh: ERp5 (human) disulfide isomerase inhibition; AID 651711; 350,000 compounds, 0.05% hits; inhibition, % at 9.99 µM; ERp5 insulin aggregation, absorbance 650 nm, 90 min; Q15084;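 active = mean replicate inhibition above about 25%, with every replicate also reaching it, limit read from the data, passing the limit was not always enough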
Target sequence (Q15084 whole entry, looked up): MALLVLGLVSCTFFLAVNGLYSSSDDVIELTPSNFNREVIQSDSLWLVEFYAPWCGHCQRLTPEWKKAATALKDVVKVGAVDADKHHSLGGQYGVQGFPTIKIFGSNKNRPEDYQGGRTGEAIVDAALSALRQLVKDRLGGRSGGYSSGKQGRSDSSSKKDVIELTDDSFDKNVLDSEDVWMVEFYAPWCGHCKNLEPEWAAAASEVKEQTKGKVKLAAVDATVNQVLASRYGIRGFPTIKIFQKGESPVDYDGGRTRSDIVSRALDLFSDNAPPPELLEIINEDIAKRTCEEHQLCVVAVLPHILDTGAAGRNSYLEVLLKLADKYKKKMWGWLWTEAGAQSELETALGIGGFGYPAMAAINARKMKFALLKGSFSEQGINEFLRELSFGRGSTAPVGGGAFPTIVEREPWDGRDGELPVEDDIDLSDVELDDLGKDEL
PDI turbidity: PDI (human) enzyme inhibition | PDI insulin aggregation turbidity, A650, 90 min | AID 588391 | P07237 | 350,000 compounds, 0.052% hits | inhibition, % at 10 µM;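 active = mean inhibition across replicates of 30% or more, whatever share of single replicates reach that level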
FGF22 binding-2: binds human FGF22 shifting its melting temperature; shares compounds with FGF22 binding-1; recombinant FGF22 thermal shift, SYPRO orange fluorescence; thermal shift activity, °C (ΔTm) at 38 µM; 1,000 compounds, 2% hits;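 active = fitted rise in melting shift crosses a set limit at or below the top valid dose tested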
TSA no protein: compound-only SYPRO artifact for FGF22 binders | shares compounds with FGF22 binding-1 | compound-only SYPRO orange thermal shift counter-screen, no protein | AC50, µM (titrated, usually from 38 µM) | 1,000 compounds, 2% hits | AID 743019;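 active = rising signal whose fitted curve reaches the 0.54 level within the top valid dose, showing a melting point, actives reach about 13 µM in these data; inactive = the rest, including activity in the opposite direction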; also: value is where the raw curve crosses a fixed level and not half-maximal
Active calls of the source: *; i = inactive; · = not tested or not shown; [ ] = dose if it differs, or a comment.

SMILES | S100A4 inh HTS | FGF22 binding-1 | ERAP1 HTS inh | ERp5 inh | PDI turbidity | FGF22 binding-2 | TSA no protein
CCc1ccc(CNCc2cccs2)cc1 | -4 | 0 | -14 | -2 | -1 | · | ·
CCCCn1c(SCC(=O)N2CCCC2)nc2c1c(=O)n(C)c(=O)n2C | · | · | · | · | -1 | · | ·
COc1ccccc1N(C)S(=O)(=O)c1ccc(C(=O)Nc2ccc(C(N)=O)cc2)cc1 | 10 | 1.7* | 2 | · | 4 | -0.094 | i
CS(=O)(=O)Nc1ccc2c(c1)[C@@H]1C[C@H](CC(=O)NCCc3ccccc3)O[C@@H](CO)[C@@H]1O2 | 6 | 1.4* | 2 | 5 | · | -0.079 | i
O=C(C[C@H]1CC[C@H]2[C@@H](COC[C@H](O)CN2CC2CCOCC2)O1)NCC1CCCCC1 | -3 | 2.4* | -2 | -2 | · | -0.021[42 µM] | i
OC[C@@H]1[C@H](c2ccc(Br)cc2)[C@@H]2CN(Cc3cncnc3)CCCCN12 | -16 | 2.4* | -1 | 1 | · | 0.059[42 µM] | i
Cc1cccc(C)c1OCC(=O)N/N=C/c1ccncc1 | -2 | 0 | -1 | 4 | 5 | · | ·
O=C(CN1C(=O)NC2(CCCCC2)C1=O)N1CCc2ccccc2C1 | 3 | 0 | 8 | -2 | -4 | · | ·
O=C(N[C@@H]1CC[C@@H](CC(=O)N2CCN(c3ccccc3)CC2)O[C@H]1CO)c1ccccc1 | 11 | 0 | -4 | -3 | · | · | ·
COc1ccc(C(=O)C2CCCN(C(=O)c3cc(C(C)C)no3)C2)cc1F (configuration not stated) | 6 | 9.8* | 1 | -3 | 3 | 0.065 | i
O=c1c2ccccc2[nH]c2ccc(F)cc12 | -1 | 1.5* | -12 | -4 | -5 | -0.051 | i
COc1ccc(OCCNS(=O)(=O)c2ccccc2)cc1 | · | · | · | · | 5 | · | ·
CCS(=O)(=O)N1N=C(c2ccccc2)CC1c1ccc2nccnc2c1 (configuration not stated) | · | · | · | · | -4 | · | ·
C[C@H]1CN([C@@H](C)CO)C(=O)c2cc(NS(=O)(=O)c3ccccc3)ccc2O[C@@H]1CN(C)C | -1 | 1.4* | 0 | 2 | · | 0.038 | i
COc1ccc(NC(=O)c2[nH]ncc2[N+](=O)[O-])cc1 | 5 | 1.4* | 2 | 20 | -1 | -0.16 | i
CCn1c(SCC(=O)NCc2ccco2)nnc1C1CCCC1 | -3 | 1 | 0 | 2 | -2 | · | ·
C[C@@H]1CCCCO[C@H](CN(C)S(=O)(=O)c2cn(C)cn2)[C@@H](C)CN([C@H](C)CO)C(=O)c2cc(NS(=O)(=O)c3ccc(Cl)cc3)ccc2O1 | 3 | 1 | -5 | -7 | · | · | ·
O=c1ccc2nc3ccccc3sc-2c1 | 0 | 1.7* | 8 | 20 | · | -0.45 | i
Cc1[nH]c(C)c(S(=O)(=O)NCCc2ccccc2)c1C(=O)N1CCCC1 | -1 | 0 | 6 | -3 | 1 | · | ·
O=[N+]([O-])c1ccc(CSc2nnc(Cc3ccccc3)o2)cc1 | 6 | 1.4* | · | 0 | 0 | 0.023 | i
O=C(Nc1ccccc1)O/N=C/c1ccc(F)cc1 | 2 | 1.4* | 1 | 0 | -2 | -0.08 | i
O=S(=O)(c1ccc(-c2ccccc2)cc1)N1CCOCC1 | · | · | · | · | -10 | · | ·
COc1ccc(NC(=O)Cn2c(=O)n(CC3CCCO3)c(=O)c3cc(OC)c(OC)cc32)cc1OC (configuration not stated) | 6 | 0 | -6 | -2 | -5 | · | ·
O=C(c1cc2cc(F)ccc2[nH]1)N(Cc1cccnc1)CC1CCCN(C2CCCCC2)C1 (configuration not stated) | -4 | 0 | -3 | -2 | 7 | · | ·
O=C1COc2ccc(S(=O)(=O)N3CCCC3)cc2N1 | 6 | 1.5* | -4 | 3 | 5 | 0.026 | i
O=C(Nc1ccc2snnc2c1)N1CCOCC1 | · | · | · | · | -3 | · | ·
C/C(CC(=O)Nc1cccc(Cl)c1Cl)=N\NC(=O)C(=O)NC1CCCCC1 | 4 | 28* | -3 | 4 | 10 | 0.051 | i
